Converted amounts (≈) assume the structure as drawn.
Assays:
[1] = Antimalarial activity against Plasmodium berghei ANKA NK65 infected in po dosed Swiss Webster mouse assessed as reduction of parasitemia level administered qd for 4 days measured 24 hrs after last dose by light microscopic analysis; assay type: functional
[2] = Aqueous solubility of the compound in phosphate buffer at pH 6.5; assay type: physicochemical
Procedure, shortened: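 Non-equilibrium solubility. Concentrated DMSO stocks were diluted into pH 6.5 phosphate buffer (final DMSO 1% v/v) and precipitation was monitored by nephelometry. Solubility is given as the concentration range just before a turbidity signal rose above background.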

[3] = (§1) Plasma protein binding in human by albumin chromatographic method; assay type: ADME, cell-free; details: read-out: PPB (converted)
[4] = Partition coefficient, log D of the compound at pH 7.4 by UV-HPLC analysis; details: octanol/water
[5] = (§2) Intrinsic clearance in human liver microsome assessed per mg of protein at 1 uM after 60 mins by LC-MS analysis; assay type: ADME, microsomes; details: liver microsomes
Procedure, shortened: (§3)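 Microsomal stability. Compound at 1 μM with liver microsomes (0.4 mg/mL protein) in 0.1 M phosphate pH 7.4 at 37 °C. Started with an NADPH-regenerating system plus MgCl2; controls lacked NADPH. Quenched with cold acetonitrile at time points up to 60 min. Parent loss measured by LC-MS and fitted to exponential decay to give CLint.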

Mus musculus [6] = experiment: Cmax in Swiss mouse at 20 mg/kg, po measured after 24 hrs by LC-MS analysis; assay type: ADME, organism-based; parameters: dose 20 mg/kg, route oral; details: in vivo
Procedure, shortened: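 Non-fasted male Swiss outbred mice given a single oral gavage dose in 0.5% w/v sodium carboxymethylcellulose, 0.5% v/v benzyl alcohol, 0.4% v/v Tween 80. One mouse per time point, cardiac blood under isoflurane, sampling to 24 h. Plasma stabilized, acetonitrile-precipitated, quantified by LC-MS against blank-plasma standards; Cmax read from concentration-time profile.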

[7] = target: Dihydroorotate dehydrogenase (quinone), mitochondrial (Homo sapiens, UniProt Q02127); experiment: Inhibition of His6-tagged recombinant human dihydroorotate dehydrogenase expressed in Escherichia coli using L-dihydroorotate as substrate after 5 to 10 mins by DCIP dye-based assay
Sequence of Dihydroorotate dehydrogenase (quinone), mitochondrial (Q02127 whole entry): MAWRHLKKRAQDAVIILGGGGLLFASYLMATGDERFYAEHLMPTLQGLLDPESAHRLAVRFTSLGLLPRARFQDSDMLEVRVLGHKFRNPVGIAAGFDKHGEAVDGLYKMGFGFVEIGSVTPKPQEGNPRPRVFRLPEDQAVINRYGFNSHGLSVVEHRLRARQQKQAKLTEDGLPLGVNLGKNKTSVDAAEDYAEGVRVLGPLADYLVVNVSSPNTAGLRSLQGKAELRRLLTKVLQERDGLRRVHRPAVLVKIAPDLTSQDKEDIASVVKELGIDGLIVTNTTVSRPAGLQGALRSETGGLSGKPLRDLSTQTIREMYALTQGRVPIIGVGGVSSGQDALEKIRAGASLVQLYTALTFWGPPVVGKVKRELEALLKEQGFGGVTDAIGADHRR

[8] = target: T1, Dihydroorotate dehydrogenase (Plasmodium falciparum, UniProt Q54A96); experiment: Inhibition of His6-tagged recombinant Plasmodium falciparum dihydroorotate dehydrogenase expressed in Escherichia coli using L-dihydroorotate as substrate after 5 to 10 mins by DCIP dye-based assay
T1 sequence (Q54A96 whole entry): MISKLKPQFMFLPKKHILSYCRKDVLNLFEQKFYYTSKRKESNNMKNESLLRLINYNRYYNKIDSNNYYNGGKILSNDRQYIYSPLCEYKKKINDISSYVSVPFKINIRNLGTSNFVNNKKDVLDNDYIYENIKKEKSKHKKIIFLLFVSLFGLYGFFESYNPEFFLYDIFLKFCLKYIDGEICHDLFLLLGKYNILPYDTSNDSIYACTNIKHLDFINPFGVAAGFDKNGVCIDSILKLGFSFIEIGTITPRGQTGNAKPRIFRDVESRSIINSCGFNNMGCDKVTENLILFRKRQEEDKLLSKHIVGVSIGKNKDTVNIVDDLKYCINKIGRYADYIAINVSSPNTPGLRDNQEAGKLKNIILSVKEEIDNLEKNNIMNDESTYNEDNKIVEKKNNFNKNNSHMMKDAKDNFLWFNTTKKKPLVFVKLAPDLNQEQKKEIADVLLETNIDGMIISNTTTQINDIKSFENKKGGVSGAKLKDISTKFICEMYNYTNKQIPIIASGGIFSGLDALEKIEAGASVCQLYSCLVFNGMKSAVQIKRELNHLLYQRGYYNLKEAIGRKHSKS

[9] = Inhibition of His6-tagged recombinant Plasmodium berghei dihydroorotate dehydrogenase expressed in Escherichia coli using L-dihydroorotate as substrate after 10 to 15 mins by DCIP dye-based assay; details: in the assay text read “5 to 10 mins” for “10 to 15 mins”
Procedure, shortened: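 Truncated soluble enzyme lacking the N-terminal membrane domain. Final concentrations: 0.2 mM L-dihydroorotate, 0.02 mM CoQD, 0.12 mM DCIP. Reaction started with 10 nM enzyme and read at 600 nm for 5–10 min at 20 °C. Inhibitor 0.01–100 μM in 3-fold steps, in triplicate. IC50 from a three-parameter fit of vi/vo from initial rates.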

Liver microsomes = experiment: as §2; assay type: ADME; details: microsomes, 1 h, 1 µM; procedure, shortened: as §3
Mus musculus [10] = experiment: Toxicity in Swiss mouse assessed as adverse effect at 20 mg/kg, po measured after 24 hrs; assay type: organism-based; parameters: dose 20 mg/kg, route oral; details: in vivo
Liver = experiment: Intrinsic clearance in mouse liver microsome assessed per mg of protein at 1 uM after 60 mins by LC-MS analysis; assay type: ADME; details: microsomes, 1 h; procedure, shortened: as §3
Plasmodium falciparum = experiment: Antimalarial activity against Plasmodium falciparum 3D7 infected in human A positive erythrocytes by [3H]hypoxanthine uptake assay in presence of serum in medium; assay type: functional, organism-based
Procedure, shortened: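 Growth read by [3H]-hypoxanthine uptake. Each concentration run in quadruplicate and fitted to a four-parameter variable-slope log[I]-response model for 50% growth inhibition.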

Mus musculus [11] = experiment: Time duration above 1 uM plasma concentration in Swiss mouse at 20 mg/kg, po; assay type: ADME, organism-based; parameters: dose 20 mg/kg, route oral; details: in vivo
Procedure, shortened: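 Non-fasted male Swiss outbred mice given a single gavage dose in suspension (0.5% Na-CMC, 0.5% benzyl alcohol, 0.4% Tween 80). One mouse per time point; blood taken by cardiac puncture under isoflurane into stabilizer over 24 h. Plasma measured by LC-MS; time above 1 μM read directly from the concentration-time profile.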

Plasma = experiment: as §1; assay type: ADME, cell-free
[12] = Antimalarial activity against Plasmodium berghei ANKA NK65 infected in Swiss Webster mouse assessed as reduction of parasitemia level at 2 mg/kg, po qd administered for 4 days measured 24 hrs after last dose by light microscopic analysis; assay type: functional; parameters: scale not given: the % may be the effect or the level left
Procedure, shortened: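 Female Swiss Webster mice, 8-10 weeks old (20-22 g), infected intraperitoneally with 2 × 10^7 P. berghei NK65 ANKA-infected erythrocytes. Oral doses in CMC vehicle (200 μL), first given 3 h post-infection, then at 24, 48 and 72 h. Parasitemia followed daily from 24 h by light microscopy at 1000× oil immersion, counting ≥10 fields of >100 erythrocytes. Mice losing ≥20% body weight were euthanized.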

[13] = Inhibition of His6-tagged recombinant Plasmodium berghei dihydroorotate dehydrogenase expressed in Escherichia coli using L-dihydroorotate as substrate after 5 to 10 mins by DCIP dye-based assay
[14] = phosphate buffer, read-out: solubility

Row | SMILES | solubility [2, 14] | fraction unbound [3] | logD [4] | Cmax (Mus musculus [6]) | IC50 [8] | IC50 [9] | CL (Liver microsomes) | Activity (Mus musculus [10]) | CL (Liver) | EC50 (Plasmodium falciparum) | other results
1 | C[C@H]1[C@H](OC(=O)CCC(=O)O)O[C@@H]2O[C@@]3(C)CC[C@H]4[C@H](C)CC[C@@H]1[C@@]24OO3 [ARTESUNATE] |  |  |  |  |  |  |  |  |  |  | ED50 [1]: 5.9 mg/kg
2 | Cc1cc(Nc2ccc(C(F)(F)F)cc2)n2ncnc2n1 | 21 µM (≈ 6.16 µg/mL) | 0.131 | 2.5 |  |  |  |  |  |  |  | microsomal CLint at 1 µM [5]: 8 µL/min/mg
3 | Cc1cc(Nc2ccc(C(C)C)cc2)n2ncnc2n1 | 47 µM (≈ 12.6 µg/mL) | 0.087 | 3 | 800 nM | 0.22 µM | 0.88 µM | 30 µL/min/mg | Non-toxic | 241 µL/min/mg | 0.78 µM | IC50 [7]: > 100 µM
4 | Cc1cc(NC2CCc3ccccc3C2)n2ncnc2n1 (stereo not given) |  |  | 2.9 | 7800 nM | 0.54 µM | 2.3 µM | < 5 µL/min/mg | Non-toxic | 35 µL/min/mg | 1.8 µM | Time (Mus musculus [11]): 6 h; solubility ([2]; buffer): > 358 µM
5 | Cc1cc(Nc2ccc3c(c2)CCCC3)n2ncnc2n1 | 89 µM (≈ 24.9 µg/mL) | 0.045 | 3.4 | 2200 nM |  | 0.19 µM | 72 µL/min/mg | Non-toxic | 361 µL/min/mg | 0.16 µM | IC50 [7]: > 100 µM; Time (Mus musculus [11]): 1 h
6 | O=C1C(O)=C([C@H]2CC[C@H](c3ccc(Cl)cc3)CC2)C(=O)c2ccccc21 [ATOVAQUONE] |  |  |  |  |  |  |  |  |  | 0.0015 µM | PPB (Plasma): 87%
7 | CCN(CC)CCCC(C)Nc1ccnc2cc(Cl)ccc12 (stereo not given) [CHLOROQUINE] |  |  |  |  |  |  |  |  |  |  | Activity [12]: 50%; ED50 [1]: 1.8 mg/kg; PPB (Plasma): 87%
8 | Cc1cc(NC2Cc3ccccc3C2)n2ncnc2n1 | 188 µM (≈ 49.9 µg/mL) | 0.239 | 2.5 | 500 nM | 0.5 µM | 2.4 µM | < 5 µL/min/mg | Non-toxic | 32 µL/min/mg | 0.4 µM | 
9 | Cc1cc(Nc2ccc(C(C)(C)C)c(F)c2)n2ncnc2n1 |  | 0.036 | 3.5 | 250 nM | 0.035 µM |  | 32 µL/min/mg | Non-toxic | 68 µL/min/mg | 0.097 µM | solubility ([2]; buffer): < 2.7 µM; IC50 [13]: 0.11 µM
10 | CCCc1c(C)nc2ncnn2c1Nc1ccc(C)cc1 |  |  |  |  | > 100 µM |  |  |  |  | > 10 µM | IC50 [7]: > 100 µM; IC50 [13]: > 100 µM
11 | Cc1cc(Nc2ccc3sccc3c2)n2ncnc2n1 | 22 µM (≈ 6.19 µg/mL) | 0.102 | 2.6 | 400 nM | 0.09 µM | 0.6 µM | 64 µL/min/mg | Non-toxic | 162 µL/min/mg | 0.066 µM | 
12 | Cc1cc(NCCCc2ccccc2)n2ncnc2n1 |  |  |  |  | 26 µM |  |  |  |  | 25 µM | IC50 [13]: > 100 µM
13 | OC(c1cc(C(F)(F)F)nc2c(C(F)(F)F)cccc12)C1CCCCN1 (stereo not given) [MEFLOQUINE] |  |  |  |  |  |  |  |  |  |  | ED50 [1]: 3.8 mg/kg
